Measured values from ChEMBL document CHEMBL1165887, “Structure-activity relationships of monomeric C2-aryl pyrrolo[2,1-c][1,4]benzodiazepine (PBD) antitumor agents” (J Med Chem, 2010).
pIC50: −log10 of the molar value. The source made the active and inactive calls. The calls are words filed in the database; no cut-off is given here.

Experiments:
Calf thymus DNA [1] = experiment: Binding affinity to calf thymus DNA assessed as change in melting temperature after 18 hrs; format: nucleic-acid assay; settings: Bos taurus
Summary of the method: (§1)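 Calf thymus DNA at a fixed 100 μM (DNAp, 50 μM bp) in pH 7.00 buffer of 10 mM NaH₂PO₄/Na₂HPO₄ and 1 mM Na₂EDTA, 1:5 ligand/DNAp ratio, DMSO ≤0.3% v/v. Mixture kept at 37 °C for the stated time, then melted while absorbance at 260 nm was monitored. Tm taken at the midpoint of the normalized profile; ΔTm = Tm(DNA+ligand) − Tm(DNA), corrected for DMSO; mean of at least three runs.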

[2] = Growth inhibition of human NCI60 cells after 48 hrs by SRB assay; format: functional; settings: NCI60, 48 h; for CC50: read-out: LC50 (the source's name)
Calf thymus DNA [3] = experiment: Binding affinity to calf thymus DNA assessed as change in melting temperature after 4 hrs; format: nucleic-acid assay; settings: Bos taurus; summary of the method: as §1
K562 = experiment: Cytotoxicity against human K562 cells after 96 hrs by alamar blue assay; format: functional, cell-based; settings: K562, 96 h
Summary of the method: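 K562 cells kept in RPMI with 10% fetal calf serum and 2 mM glutamine, seeded at 10⁴ cells/mL. Compounds serially diluted in DMSO and added in triplicate; exposure 96 h at 37 °C, 5% CO₂. Alamar Blue (1 μM final) then added for a further 4 h; read by fluorescence emission at 580-620 nm.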

HCT-116 = experiment: Antitumor activity against human HCT116 cells xenografted in nu/nu BALB/c mouse assessed as delay in tumor growth at 300 ug/kg, iv; format: functional, cell-based
Summary of the method: (§2)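 Female nu/nu-BALB/c athymic nude mice bearing subcutaneous flank HCT 116 xenografts (10⁷ cells), dosed once intravenously at 300 μg/kg in 1% DMSO/saline once tumours reached 50-100 mm³; vehicle-only controls. Tumours measured by calliper 3 times a week (width² × length/2), expressed as volume relative to day 1. Body weight monitored daily over 12 days as % change from day 1.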

Mus musculus = experiment: Toxicity in human HCT116 xenografter nu/nu BALB/c mouse assessed as change in body weight at 300 ug/kg, iv; format: organism-based; settings: in vivo, 0.3 mg/kg; summary of the method: as §2

Row | SMILES | ΔTm (Calf thymus DNA [1]) | GI50 [2] | TGI [2] | CC50 [2] | ΔTm (Calf thymus DNA [3]) | pIC50 (K562) | Activity (HCT-116) | Activity (Mus musculus)
1 | COc1cc2c(cc1OC)C(=O)N1C=C(c3ccc4ncccc4c3)C[C@H]1C=N2 | 20.5 °C | 0.4 nM | 4 nM | 190 nM | 19.9 °C | 8.85 | Active | Non-toxic
2 | COc1cc2c(cc1OC)C(=O)N1C=C(c3ccc(Cl)cc3)C[C@H]1C=N2 | 10.2 °C | 2 nM | 70 nM | 4470 nM | 9.9 °C | 7.50 |  | 
3 | COc1cc2c(cc1OC)C(=O)N1C=C(c3ccc(C=O)cc3)C[C@H]1C=N2 | 10.8 °C | 9 nM | 160 nM | 15100 nM | 10.6 °C | 7.58 |  | 
4 | COc1cc2c(cc1OC)C(=O)N1C=C(c3ccc(Oc4ccccc4)cc3)C[C@H]1C=N2 | 12.1 °C | 3 nM | 30 nM | 1260 nM | 11.9 °C | 7.29 |  | 
5 | COc1cc2c(cc1OC)C(=O)N1C=C(c3ccc(C#N)cc3)C[C@H]1C=N2 | 11 °C | 3 nM | 150 nM | 7410 nM | 10.9 °C | 7.70 |  | 
6 | CCc1ccc(C2=CN3C(=O)c4cc(OC)c(OC)cc4N=C[C@@H]3C2)cc1 | 9.7 °C | 1 nM | 70 nM | 4170 nM | 9.4 °C | 7.10 |  | 
7 | COc1cc2c(cc1OC)C(=O)N1C=C(c3ccc(N)cc3)C[C@H]1C=N2 | 6.5 °C | 2 nM | 30 nM | 4790 nM | 6.2 °C | 7.85 |  | 
8 | COc1cc2c(cc1OC)C(=O)N1C=C(c3ccc(C(C)C)cc3)C[C@H]1C=N2 | 6.9 °C | 4 nM | 60 nM | 4460 nM | 6.7 °C | 6.94 |  | 
9 | COc1cc2c(cc1OC)C(=O)N1C=C(c3ccccc3)C[C@H]1C=N2 | 10.8 °C | 2 nM | 40 nM | 5130 nM | 10.6 °C | 8.60 |  | 
10 | COc1cc2c(cc1OC)C(=O)N1C=C(c3ccc(N(C)C)cc3)C[C@H]1C=N2 | 8 °C | 3 nM | 40 nM | 3230 nM | 7.6 °C | 7.49 |  | 
11 | COc1cc2c(cc1OC)C(=O)N1C=C(c3ccc(C)cc3)C[C@H]1C=N2 | 10.1 °C | 2 nM | 180 nM | 8900 nM | 9.8 °C | 9.55 |  | 
12 | COc1cc2c(cc1OC)C(=O)N1C=C(c3ccc(C(C)(C)C)cc3)C[C@H]1C=N2 | 9.2 °C | 2 nM | 50 nM | 1940 nM | 9 °C | 7.32 |  | 
13 | C=Cc1ccc(C2=CN3C(=O)c4cc(OC)c(OC)cc4N=C[C@@H]3C2)cc1 | 9.2 °C | 5 nM | 10 nM | 620 nM | 9 °C | 7.16 |  | 
14 | COc1ccc(C2=CN3C(=O)c4cc(OC)c(OC)cc4N=C[C@@H]3C2)cc1 | 10.6 °C | 1 nM | 150 nM | 910 nM | 10.5 °C | 8.31 |  | 
15 | COc1cc2c(cc1OC)C(=O)N1C=C(c3ccc(-c4ccccc4)cc3)C[C@H]1C=N2 | 8.4 °C | 8 nM | 90 nM | 3630 nM | 8.1 °C | 7.71 |  | 
